Assay results: ChEMBL document CHEMBL2176920, “Structure-based selectivity optimization of piperidine-pteridine derivatives as potent Leishmania pteridine reductase inhibitors” (J Med Chem, 2012)
≈ marks a conversion by molar mass, not a printed value. Calls of active or inactive are those of the source. No cut-off for these calls is given here.

Assays:
[1] = target: T1, Thymidylate synthase (Homo sapiens, UniProt P04818); assay: Inhibition of human TS by spectrophotometric analysis
Target sequence in this assay (P04818 whole entry): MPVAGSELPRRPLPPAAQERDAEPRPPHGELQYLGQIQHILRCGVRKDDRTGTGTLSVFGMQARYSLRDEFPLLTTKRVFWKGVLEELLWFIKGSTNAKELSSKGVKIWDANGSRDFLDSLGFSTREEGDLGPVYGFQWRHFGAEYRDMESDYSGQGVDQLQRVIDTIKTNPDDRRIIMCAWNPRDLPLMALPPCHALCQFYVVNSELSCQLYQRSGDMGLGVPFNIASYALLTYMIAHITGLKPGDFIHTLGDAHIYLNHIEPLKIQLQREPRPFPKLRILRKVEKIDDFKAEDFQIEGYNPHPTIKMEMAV

[2] = Toxicity against human MRC5 cells assessed as growth inhibition; assay type: cell-based; conditions: read-out: ED50 (the source's name)
How it was run: (§1)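 MRC-5 human fibroblasts were grown at 37 °C, 5% CO2, in DMEM with 10% heat-inactivated FBS and extra glutamine. Cells were seeded so that control wells were confluent after 72 h of incubation with compound. Alamar Blue optical density was the read-out. Values are mean ± SD of three independent experiments.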

[3] = target: T2, Dihydrofolate reductase (Homo sapiens, UniProt P00374); assay: Inhibition of human DHFR by spectrophotometric analysis
T2 sequence (P00374 whole entry): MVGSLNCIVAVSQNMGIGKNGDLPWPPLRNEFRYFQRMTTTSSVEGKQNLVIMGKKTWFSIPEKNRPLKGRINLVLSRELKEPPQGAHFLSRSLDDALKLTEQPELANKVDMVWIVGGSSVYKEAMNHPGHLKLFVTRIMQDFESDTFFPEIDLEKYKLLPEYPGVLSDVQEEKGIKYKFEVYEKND

[4] = system: Leishmania mexicana; assay: Inhibition of pteridine reductase in Leishmania mexicana promastigote assessed as reduction in cell survival upon H2O2 exposure at ED50 after 48 hrs at 28 degC relative to control
How it was run: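 L. mexicana promastigotes plated at 10^5 cells/mL and pretreated with compound for 48 h at 28 °C. Then diluted to 2 × 10^4 cells/mL and exposed to increasing H2O2 concentrations for 45 min. Surviving motile parasites counted on a Neubauer grid. Compound-treated, non-H2O2 sample taken as 100%; compared against untreated H2O2-exposed series.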

[5] = system: Leishmania mexicana; assay: Antiparasitic activity against Leishmania mexicana promastigotes assessed as parasite growth at 50 ug/mL; assay type: functional
How it was run: (§2)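 Promastigotes grown from 10^5 parasites/mL and harvested in exponential phase at 2 × 10^7/mL. For the assay they were plated at 10^6 cells/mL in 96-well format, so cells were leaving exponential phase for stationary phase. Compound was given at 50 μg/mL alone or together with pyrimethamine at 30 μg/mL. Percent growth inhibition was compared between the single agent and the combination.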

[6] = system: Leishmania major; assay: Antiparasitic activity against Leishmania major promastigotes assessed as parasite growth at 50 ug/mL; assay type: functional; how it was run: as §2
[7] = system: Leishmania mexicana; assay: Inhibition of pteridine reductase in Leishmania mexicana promastigote assessed as increase in pyrimethamine cytotoxicity by Chou-Talalay method
[8] = target: T3, Pteridine reductase 1 (Leishmania major) (UniProt Q01782)
T3 sequence (whole entry): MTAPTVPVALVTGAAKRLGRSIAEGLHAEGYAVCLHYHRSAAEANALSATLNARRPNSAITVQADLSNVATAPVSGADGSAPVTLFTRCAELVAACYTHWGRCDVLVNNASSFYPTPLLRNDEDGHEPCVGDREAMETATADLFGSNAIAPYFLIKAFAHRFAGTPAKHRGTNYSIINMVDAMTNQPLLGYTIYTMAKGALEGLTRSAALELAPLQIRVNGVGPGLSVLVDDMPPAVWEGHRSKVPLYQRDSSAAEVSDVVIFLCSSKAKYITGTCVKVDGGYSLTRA

[9] = system: Leishmania mexicana; assay: Inhibition of pteridine reductase in Leishmania mexicana promastigote assessed as increase in pyrimethamine-induced growth inhibition by measuring parasite growth at 50 ug/mL; parameters: scale not given: the % may be the effect or the level left
How it was run: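 Promastigotes plated at 10^6 cells/mL, leaving exponential and entering stationary phase. Exposed to compound at 50 μg/mL alone or together with pyrimethamine at 30 μg/mL. Percent growth inhibition with compound alone compared with that of each compound plus PYR.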

[10] = target: T4, Dihydrofolate reductase (Homo sapiens) (UniProt P00374); assay: Inhibition of human DHFR at 30 uM by spectrophotometric analysis
T4 sequence (whole entry): T2 sequence (P00374 whole entry)
How it was run: (§3)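 Purified human enzymes screened in continuous spectrophotometric assays. DMSO was kept below the level affecting activity: under 5% for hDHFR and under 8% for hTS.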

[11] = target: T1, Thymidylate synthase; assay: Inhibition of human TS at 50 uM by spectrophotometric analysis; how it was run: as §3
Target sequence in this assay (P04818 2-313 limits assumed): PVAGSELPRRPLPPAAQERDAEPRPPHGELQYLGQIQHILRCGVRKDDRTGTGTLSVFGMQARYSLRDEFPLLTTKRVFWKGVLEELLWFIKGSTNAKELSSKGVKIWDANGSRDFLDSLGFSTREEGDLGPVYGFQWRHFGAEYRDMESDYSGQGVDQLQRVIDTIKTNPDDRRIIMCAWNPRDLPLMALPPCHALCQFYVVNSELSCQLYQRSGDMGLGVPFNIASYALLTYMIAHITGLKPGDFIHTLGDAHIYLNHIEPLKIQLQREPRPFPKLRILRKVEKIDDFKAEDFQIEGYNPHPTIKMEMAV

[12] = system: MRC5; assay: Toxicity against human MRC5 cells assessed as growth inhibition at 50 ug/mL; assay type: cell-based; how it was run: as §1
[13] = target: T1, Thymidylate synthase; assay: Inhibition of human TS at 30 uM by spectrophotometric analysis; how it was run: as §3
Target sequence in this assay (P04818 2-313 limits assumed): as above

[14] = Toxicity against human MRC5 cells assessed as growth inhibition at 100 ug/mL; assay type: cell-based; conditions: read-out: GI; how it was run: as §1
[15] = target: T1, Thymidylate synthase; assay: Inhibition of human TS at 15 uM by spectrophotometric analysis; how it was run: as §3
Target sequence in this assay (P04818 2-313 limits assumed): as above

| SMILES | GI50 [2] [µg/mL] | Activity [5] [%] | Activity [6] [%] | Activity [9] [%] | inhibition [10] | inhibition [13] | inhibition [15] | further results |
| --- | --- | --- | --- | --- | --- | --- | --- | --- |
| COC(=O)C1CCN(C(=O)c2ccc(NCc3cnc4nc(N)nc(N)c4n3)cc2)CC1 | 23.4 (≈ 53.6 µM) | 111.6 | 99.6 | 24.4 | – | – | – | Ki [1]: Not Active; Ki [3]: 10 µM; inhibition [4]: Active; fractional inhibitory concentration index (FICI) [7]: 2.05; FICI [8]: 0.75 |
| COC(=O)C1CCN(C(=O)c2ccc(NCc3cnc4nc(N)nc(N)c4n3)cn2)CC1 | – | 95.6 | 103.4 | 17.6 | inactive | – | – | inhibition [11]: inactive; inhibition [4]: Active; Activity [12]: Non-toxic; fractional inhibitory concentration index (FICI) [7]: 1.51; FICI [8]: 0.8 |
| CCc1ccc(NCc2cnc3nc(N)nc(N)c3n2)cc1C(=O)N1CCC(C(=O)OC)CC1 | – | – | – | – | – | inactive | – | Ki [3]: 4.68 µM |
| CCOC(=O)CN(Cc1cnc2nc(N)nc(N)c2n1)c1ccc(C(=O)N2CCC(C(=O)OC)CC2)cc1 | – | 102.3 | 100.8 | 21.9 | inactive | inactive | – | inhibition at 100 ug/mL [14]: 28% |
| CCc1nc(N)nc(N)c1-c1ccc(Cl)cc1 [PYRIMETHAMINE] | 16.2 (≈ 65.1 µM) | 102.5 | 68 | – | – | – | – | – |
| CCc1cc(C(=O)N2CCC(C(=O)OC)CC2)ccc1NCc1cnc2nc(N)nc(N)c2n1 | 21.8 (≈ 46.9 µM) | 90.6 | 104.2 | 19.6 | inactive | inactive | – | – |
| NC(=O)C1CCN(C(=O)c2ccc(NCc3cnc4nc(N)nc(N)c4n3)cc2)CC1 | 51 (≈ 121 µM) | 88.5 | 121.2 | 15.7 | – | – | inactive | – |
| COC(=O)C1CCN(C(=O)c2ccc(N(C)Cc3cnc4nc(N)nc(N)c4n3)cc2)CC1 | – | – | – | – | – | – | inactive | – |
| COC(=O)C1CCN(C(=O)c2ccc(N(CCO)Cc3cnc4nc(N)nc(N)c4n3)cc2)CC1 | – | 100.1 | 122.2 | 12.9 | – | – | – | Ki ([1]; read-out: Ki): 64 µM; Activity [12]: Non-toxic |
| Nc1nc(N)c2nc(CNc3ccc(C(=O)N4CCC(C(=O)O)CC4)cc3)cnc2n1 | – | – | – | – | – | – | inactive | – |
